Measurements reported in ChEMBL document CHEMBL3120152, “The bat flower: a source of microtubule-destabilizing and -stabilizing compounds with synergistic antiproliferative actions” (J Nat Prod, 2013).
Active and inactive are the calls of the source. The calls are words filed in the database; no cut-off is given here.

Key:
Tubulin (Sus scrofa) [1] = molecular target: T1, Tubulin (Sus scrofa) (UniProt P02554+P02550); assay: Inhibition of purified pig brain tubulin polymerization at 25 uM by spectrophotometry
Outline: (§1)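 Purified porcine brain tubulin with GTP in glycerol buffer, given vehicle or 10 or 25 μM compound. Assembly followed as turbidity, absorbance at 340 nm over time. Rate and extent of polymerization compared with vehicle.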

Tubulin (Sus scrofa) [2] = molecular target: T1, Tubulin (Sus scrofa); assay: Inhibition of purified pig brain tubulin polymerization by spectrophotometry; outline: as §1
SK-OV-3 [3] = assay: Cytotoxicity against human SKOV3 cells after 72 hrs by SRB assay; settings: SK-OV-3, 72 h
Tubulin (Sus scrofa) [4] = molecular target: T1, Tubulin (Sus scrofa); assay: Displacement of colchicine from purified pig brain tubulin by fluorescence assay in presence of GTP
Outline: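 Purified tubulin mixed with colchicine and GTP, plus a range of compound concentrations. Colchicine bound to tubulin fluoresces, so displacement is read as loss of that fluorescence. CA-4 used as positive control; 3 replicates, standard deviations.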

HeLa [5] = assay: Antimitotic activity in human HeLa cells assessed as abberent multiple spindle asters at 5 uM by indirect immunofluorescence assay relative to vehicle-treated control; assay type: functional, cell-based
Outline: (§2)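 HeLa cells grown in basal medium Eagle with Earle's salts, 10% FBS and 25−50 μg/mL gentamicin, given vehicle or 5 μM compound. Cell cycle distribution read by flow cytometry. Mitotic spindle shape viewed by indirect immunofluorescence of tubulin.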

HeLa [6] = assay: Cytotoxicity against human HeLa cells after 72 hrs by SRB assay
HeLa [7] = assay: Resistance ratio of IC50 for human HeLa cells expressing beta3-tubulin containing alanine residue at […] to IC50 for human HeLa cells; assay type: functional
Outline: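 Relative resistance = SRB-assay IC50 in WTβIII cells divided by IC50 in parental HeLa. Both lines were grown in basal medium Eagle with Earle's salts, 10% FBS and 25−50 μg/mL gentamicin.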

HeLa [8] = assay: Cytotoxicity against human HeLa cells expressing beta3-tubulin containing alanine residue at 277 after 72 hrs by SRB assay
SK-OV-3 [9] = assay: Cytotoxicity against human SKOV3 cells expressing MDR1 after 72 hrs by SRB assay; settings: SK-OV-3, 72 h
SK-OV-3 [10] = assay: Resistance ratio of IC50 for human SKOV3 cells expressing MDR1 to IC50 for human SKOV3 cells; assay type: functional
Outline: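 Relative resistance = SRB-assay IC50 in Pgp-overexpressing SK-OV-3/MDR-1-6/6 divided by IC50 in parental SK-OV-3. Both lines were grown in basal medium Eagle with Earle's salts, 10% FBS and 25−50 μg/mL gentamicin.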

HeLa [11] = assay: Cell cycle arrest in human HeLa cells assessed as accumulation at G2/M phase at 5 uM by flow cytometry; assay type: functional, cell-based; outline: as §2
Tubulin (Sus scrofa) [12] = molecular target: T1, Tubulin (Sus scrofa); settings: 2 to 3 uM

T1 sequence (P02550 whole entry, looked up): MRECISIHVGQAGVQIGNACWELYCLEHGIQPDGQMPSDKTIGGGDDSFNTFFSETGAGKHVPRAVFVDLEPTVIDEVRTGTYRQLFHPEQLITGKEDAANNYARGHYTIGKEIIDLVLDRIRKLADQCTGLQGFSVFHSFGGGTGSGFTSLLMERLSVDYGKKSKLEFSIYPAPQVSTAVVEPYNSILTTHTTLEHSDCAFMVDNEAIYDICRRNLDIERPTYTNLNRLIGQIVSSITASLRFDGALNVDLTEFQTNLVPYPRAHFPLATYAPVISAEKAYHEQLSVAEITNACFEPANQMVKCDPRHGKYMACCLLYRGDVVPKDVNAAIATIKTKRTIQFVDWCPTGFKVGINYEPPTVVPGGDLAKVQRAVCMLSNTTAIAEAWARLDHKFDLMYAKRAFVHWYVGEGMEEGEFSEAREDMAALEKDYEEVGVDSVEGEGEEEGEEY
T1 sequence (P02554 whole entry, looked up): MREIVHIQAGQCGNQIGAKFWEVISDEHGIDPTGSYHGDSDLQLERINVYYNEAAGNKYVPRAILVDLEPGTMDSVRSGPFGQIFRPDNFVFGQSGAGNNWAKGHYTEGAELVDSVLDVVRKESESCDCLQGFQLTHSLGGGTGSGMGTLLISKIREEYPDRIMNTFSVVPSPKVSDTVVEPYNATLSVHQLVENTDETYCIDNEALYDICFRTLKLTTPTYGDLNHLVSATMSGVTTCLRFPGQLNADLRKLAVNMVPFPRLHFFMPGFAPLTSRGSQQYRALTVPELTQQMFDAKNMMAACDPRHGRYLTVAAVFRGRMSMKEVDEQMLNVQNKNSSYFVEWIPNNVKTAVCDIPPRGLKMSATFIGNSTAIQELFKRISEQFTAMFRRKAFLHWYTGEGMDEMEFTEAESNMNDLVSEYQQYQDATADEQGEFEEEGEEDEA

Row | SMILES | inhibition (Tubulin (Sus scrofa) [1]) | inhibition (Tubulin (Sus scrofa) [2]) | IC50 (SK-OV-3 [3]) | inhibition (Tubulin (Sus scrofa) [4]) | Activity (HeLa [5]) | IC50 (HeLa [6]) | Ratio IC50 (HeLa [7]) | IC50 (HeLa [8]) | IC50 (SK-OV-3 [9]) | Ratio IC50 (SK-OV-3 [10]) | Activity (HeLa [11]) | inhibition (Tubulin (Sus scrofa) [12])
1 | COc1cc(OC)c(CCC(=O)c2ccc(OC)c(O)c2)c(OC)c1 | 50% | Dose-dependent effect | 812 nM | Dose-dependent effect | Active | 581 nM | 1.2 | 690 nM | 2230 nM | 2.7 | Active | –
2 | CC(=O)O[C@@H]1[C@H]2[C@H]3[C@H]([C@H](OC(C)=O)[C@H](OC(C)=O)[C@]2(C)[C@@H]2[C@@H]1[C@]1(C)C(=C[C@H]2C)OC(=O)[C@@]1(C)O)[C@]1(C)[C@H](C[C@@H]2O[C@@H]2[C@@H]1OC(C)=O)C(=O)[C@@H]3O | – | – | – | – | Active | – | – | – | – | – | Active | –
3 | COc1ccc(/C=C\c2cc(OC)c(OC)c(OC)c2)cc1O | – | – | – | – | – | – | – | – | – | – | – | 50%
